The target in one data set is T1, Alpha-mannosidase (Canavalia ensiformis, UniProt C0HJB3).
T1 sequence (C0HJB3 whole entry): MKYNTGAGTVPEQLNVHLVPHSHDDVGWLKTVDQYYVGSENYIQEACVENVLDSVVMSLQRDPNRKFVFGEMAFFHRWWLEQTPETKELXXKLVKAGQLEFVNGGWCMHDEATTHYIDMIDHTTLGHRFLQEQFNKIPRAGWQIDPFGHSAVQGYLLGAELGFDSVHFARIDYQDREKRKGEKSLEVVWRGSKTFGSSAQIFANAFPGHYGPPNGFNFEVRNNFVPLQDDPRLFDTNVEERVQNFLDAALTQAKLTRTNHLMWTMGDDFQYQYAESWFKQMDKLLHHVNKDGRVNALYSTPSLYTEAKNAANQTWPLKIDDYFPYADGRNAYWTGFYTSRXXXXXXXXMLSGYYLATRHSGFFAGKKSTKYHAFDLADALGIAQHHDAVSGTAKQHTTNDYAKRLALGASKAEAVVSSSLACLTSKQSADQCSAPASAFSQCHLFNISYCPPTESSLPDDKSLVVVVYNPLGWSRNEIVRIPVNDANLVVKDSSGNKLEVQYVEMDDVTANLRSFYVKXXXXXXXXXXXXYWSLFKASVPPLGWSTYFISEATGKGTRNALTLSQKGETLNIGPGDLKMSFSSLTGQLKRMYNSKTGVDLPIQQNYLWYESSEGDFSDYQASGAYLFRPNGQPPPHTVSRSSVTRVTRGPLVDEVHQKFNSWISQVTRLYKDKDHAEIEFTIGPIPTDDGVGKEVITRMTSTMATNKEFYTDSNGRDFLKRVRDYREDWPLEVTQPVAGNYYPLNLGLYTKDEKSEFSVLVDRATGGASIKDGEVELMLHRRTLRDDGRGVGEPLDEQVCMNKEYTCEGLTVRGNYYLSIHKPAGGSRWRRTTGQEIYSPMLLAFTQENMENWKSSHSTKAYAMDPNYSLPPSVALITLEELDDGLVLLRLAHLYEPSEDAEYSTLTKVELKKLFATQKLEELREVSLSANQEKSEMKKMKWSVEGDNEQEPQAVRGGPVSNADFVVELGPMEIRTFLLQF
In words: Inhibition of jack bean alpha-mannosidase using […] as substrate incubated for 10 mins by spectrophotometric method.

Data set [1] deals with T2, Tissue alpha-L-fucosidase (Bos taurus, UniProt Q2KIM0).
T2 sequence (Q2KIM0 whole entry): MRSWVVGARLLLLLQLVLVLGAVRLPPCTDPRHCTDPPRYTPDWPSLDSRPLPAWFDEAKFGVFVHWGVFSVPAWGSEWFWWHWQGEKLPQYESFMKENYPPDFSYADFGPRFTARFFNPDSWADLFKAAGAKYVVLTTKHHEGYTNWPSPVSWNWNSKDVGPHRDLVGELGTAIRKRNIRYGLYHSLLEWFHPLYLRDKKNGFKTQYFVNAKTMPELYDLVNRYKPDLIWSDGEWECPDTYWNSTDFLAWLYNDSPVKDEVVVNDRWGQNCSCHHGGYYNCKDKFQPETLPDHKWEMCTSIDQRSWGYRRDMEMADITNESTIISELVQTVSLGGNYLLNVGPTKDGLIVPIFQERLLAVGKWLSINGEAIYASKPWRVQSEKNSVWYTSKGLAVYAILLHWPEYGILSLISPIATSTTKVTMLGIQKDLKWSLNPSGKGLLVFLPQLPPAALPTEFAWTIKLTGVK
Briefly: Inhibition of bovine kidney alpha-fucosidase using […] as substrate incubated for 10 mins by spectrophotometric method.

The nature of data set [2]: Inhibition of Saccharomyces cerevisiae alpha-glucosidase assessed as reduction in p-nitrophenol liberation using PNPG as substrate preincubated with substrate for 5 mins followed by incubation with enzyme for 5 mins.
Data set [3] in a line: Inhibition of Saccharomyces cerevisiae alpha-glucosidase using PNPG as substrate incubated for 10 mins by spectrophotometric method.
The nature of data set [4]: Inhibition of fungi maltase. The procedure, abridged: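 Yeast α-glucosidase, 0.1 IU per well, was added to 2 mM 4-nitrophenyl α-D-glucopyranoside in 10 mM potassium phosphate pH 7.2, with compound from DMSO at 2–10 μM. Plates ran 10 min at 37 °C and were read at 430 nm. Inhibition was calculated against a buffer control, and IC50 came from three independent assays run in triplicate.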

Data set [5] can be described thus: Inhibition of rice alpha-glucosidase. Also noted: species or system Oryza sativa.
The target in data set [6] is T3, Alpha-mannosidase (Canavalia ensiformis) (UniProt C0HJB3).
T3 sequence (whole entry): T1 sequence (C0HJB3 whole entry)
In words: Inhibition of jack bean alpha-mannosidase at 1 mM using […] as substrate incubated for 10 mins by spectrophotometric method.

The nature of data set [7]: Inhibition of Saccharomyces cerevisiae alpha-glucosidase using pNPG as substrate preincubated for 15 mins followed by substrate addition and measured after 30 mins by spectrophotometric analysis.
The nature of data set [8]: Inhibition of Saccharomyces cerevisiae alpha-glucosidase assessed as reduction in p-nitrophenol release using p-nitrophenyl glycoside as substrate by spectrophotometric analysis.
Data set [9] in a line: Inhibition of Wistar rat intestinal maltase assessed as reduction in released D-glucose level using maltose as substrate by colorimetric assay. The format is tissue-based, Intestine.
Data set [10] can be described thus: Toxicity in STZ-treated diabetic Sprague-Dawley rat model assessed as decrease in body weight at 60 mg/kg, po administered once daily for 28 days. It is filed as organism-based. The note with it: in vivo, 672 h, time 28 day. A digest of the protocol: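 Male Sprague-Dawley rats (250–320 g, 8–10 weeks) were made diabetic with a single STZ dose (70 mg/kg ip in 0.1 mmol/L citrate buffer, pH 4.5). Random glucose above 125 mg/dl defined diabetes. Dosing was 60 mg/kg in 0.5% saline by gastric gavage once daily for 4 weeks, n=6 per group, with vehicle controls. Body weight was recorded before and after treatment; mean ± SD, 2-way ANOVA.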

Data set [11] has as its system Rattus norvegicus. In words: Antidiabetic activity against STZ-induced type 1 diabetic Sprague-Dawley rat model assessed as decrease in fasting blood glucose level at 60 mg/kg, po administered once daily for 28 days. It is filed as functional, organism-based. As to conditions: time 28.0 day. The procedure, abridged:
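Male Sprague-Dawley rats (250–320 g, 8–10 weeks) were given STZ 70 mg/kg ip once in 0.1 mmol/L citrate buffer, pH 4.5. Rats with random glucose >125 mg/dl at 4 days were counted diabetic. Dosing was 60 mg/kg in 0.5% saline by gavage once daily for 4 weeks, n=6 per group. After a 6 h fast, tail blood glucose was read by glucometer. Data are mean ± SD; 2-way ANOVA.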

The test system of data set [12] is Rattus norvegicus. Briefly: Decrease in post prandial glucose level in type 1 diabetic Sprague-Dawley rat model at 60 mg/kg, po administered once daily for 28 days. The note with it: time 28.0 day.
Data set [13] can be described thus: Non-competitive inhibition of rat intestinal alpha-glucosidase. It is filed as tissue-based, Intestine.

Activity calls are given as the source filed them. The rule behind the calls is not given here.

In the case of `O=c1c(-c2ccc(O)cc2)coc2cc(O)cc(O)c12` [GENISTEIN], the IC50 (in general, the concentration needed to halve the response being measured) came out at 49 µM against Alpha-mannosidase, 54 µM in data set [1], 7 µM in data set [2] and 81 µM in data set [3].
`OC[C@@H]1[C@@H](O)[C@H](O)[C@H]2[C@H](O)[C@@H](O)CN21` [CASUARINE]: the IC50 on Alpha-mannosidase came out at 51 µM; in data set [1], 82 µM; in data set [4], 0.7 µM; in data set [5], 1.2 µM; in [3] it was 41.1 µM.
Turning to `CCCCCCCCn1cnc2cc(N)c(-c3ccccc3O)cc21`, in data set [6], the inhibition (commonly the share of the control response that was lost under treatment) is less than 50%. In addition, the IC50 came out at 5.03 µM in data set [3] and 0.16 µM in data set [7].
Regarding `OC[C@H]1NC[C@@H](O)[C@@H]1O`, the figures for the half-maximal inhibitory concentration (IC50) in data set [8], in data set [9] and in data set [3] were 0.15 µM, 5.8 µM and 58 µM, respectively. The same compound displayed an inhibition in [6] of less than 50%.
Regarding `C[C@H]1O[C@H](O[C@H]2[C@H](O)[C@@H](O)[C@@H](O[C@H]3[C@H](O)[C@@H](O)C(O)O[C@@H]3CO)O[C@@H]2CO)[C@H](O)[C@@H](O)[C@@H]1N[C@H]1C=C(CO)[C@@H](O)[C@H](O)[C@H]1O` (some centres undefined) [ACARBOSE], in data set [10], the Activity result is reported as “Non-Toxic”. Moreover, the result with Rattus norvegicus [11] was Active. Also, the inhibition result with Rattus norvegicus [12] is “inactive”. The IC50 in [3] came out at 2.1 µM.
In the case of `CCC/C=C1/OC(=O)c2ccccc21` [(E)-BUTYLIDENEPHTHALIDE], the IC50 was 41 µM against Alpha-mannosidase, 82 µM in data set [1] and 7.15 µM in data set [3]. For the same compound, the Ki – broadly, the equilibrium dissociation constant of an inhibitor or competing ligand from its target – in data set [13] turned out to be 4.86 µM.

(Values after ChEMBL document CHEMBL4680156, “Discovery of novel pyrido-pyrrolidine hybrid compounds as alpha-glucosidase inhibitors and alternative agent for control of type 1 diabetes” (Eur J Med Chem, 2020).)
